{"source": "ChEMBL document CHEMBL4622841", "about": "“Structural modifications of indolinones bearing a pyrrole moiety and discovery of a multi-kinase inhibitor with potent antitumor activity” (Bioorg Med Chem, 2020)", "key": {"MKN-74 [1]": {"tested_on": "MKN-74", "test": "Induction of apoptosis in human MKN74 cells assessed as necrotic cells at 0.3 uM incubated for 72 hrs by Annexin-V-FITC/propidium iodide staining-based flow cytometric analysis (reference value: 6.29%)", "format": "functional"}, "[2]": {"target": "Serine/threonine-protein kinase B-raf (Homo sapiens, UniProt P15056)", "sequence (P15056 whole entry)": "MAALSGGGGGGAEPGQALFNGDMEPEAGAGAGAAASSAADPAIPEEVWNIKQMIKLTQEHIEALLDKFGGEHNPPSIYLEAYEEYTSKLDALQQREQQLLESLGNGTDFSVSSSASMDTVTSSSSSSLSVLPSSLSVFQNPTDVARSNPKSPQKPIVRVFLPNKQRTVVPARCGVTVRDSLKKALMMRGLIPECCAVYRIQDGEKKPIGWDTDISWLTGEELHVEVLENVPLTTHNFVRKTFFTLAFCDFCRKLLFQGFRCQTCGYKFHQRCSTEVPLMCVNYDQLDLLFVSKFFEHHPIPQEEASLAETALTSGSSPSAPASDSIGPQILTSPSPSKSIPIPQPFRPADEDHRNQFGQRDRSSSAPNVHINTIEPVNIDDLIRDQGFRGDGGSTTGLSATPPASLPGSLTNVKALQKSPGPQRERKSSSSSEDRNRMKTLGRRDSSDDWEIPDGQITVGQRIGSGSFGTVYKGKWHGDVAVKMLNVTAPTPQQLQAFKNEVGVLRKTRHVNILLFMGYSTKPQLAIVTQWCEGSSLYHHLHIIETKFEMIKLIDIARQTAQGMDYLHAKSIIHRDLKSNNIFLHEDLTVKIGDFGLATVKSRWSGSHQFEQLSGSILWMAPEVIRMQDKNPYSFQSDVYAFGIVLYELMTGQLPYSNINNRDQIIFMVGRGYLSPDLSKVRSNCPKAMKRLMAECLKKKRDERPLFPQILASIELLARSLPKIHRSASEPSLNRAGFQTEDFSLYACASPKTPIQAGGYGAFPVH", "test": "Inhibition of B-Raf (unknown origin) at 1 uM using FAM-labeled peptide and ATP as substrate preincubated for 10 mins followed by substrate addition measured after 1 hr by mobility shift assay"}, "MKN-74 [3]": {"tested_on": "MKN-74", "test": "Inhibition of colony formation in human MKN74 cells measured after 14 days by crystal violet staining-based assay", "format": "functional, cell-based", "how_it_was_run": "(§1)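 Cells plated and exposed to test agent at a range of concentrations for 14 days, then colonies counted. Colony formation expressed relative to vehicle-treated cells as mean ± SEM. Significance versus vehicle by unpaired two-tailed Student's t-test.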"}, "[4]": {"test": "Inhibition of GST-tagged human recombinant VEGFR3 cytoplasmic domain (800 to 1297 residues) Q890H/V1128L/H1146R mutant expressed in baculovirus expression system using FAM-labeled peptide and ATP as substrate preincubated for 10 mins followed by substrate addition measured after 1 hr by mobility shift assay"}, "HT-29 [5]": {"tested_on": "HT-29", "test": "Induction of apoptosis in human HT-29 cells assessed as late apoptotic cells at 3 uM incubated for 72 hrs by Annexin-V-FITC/propidium iodide staining-based flow cytometric analysis (reference value: 6.12%)", "format": "functional"}, "HUVEC [6]": {"tested_on": "HUVEC", "test": "Induction of apoptosis in human HUVEC cells assessed as early apoptotic cells at 3 uM incubated for 48 hrs by Annexin-V-FITC/propidium iodide staining-based flow cytometric analysis (reference value: 3.63%)", "format": "functional"}, "[7]": {"target": "T1, Serine/threonine-protein kinase Chk1 (Homo sapiens) (UniProt O14757)", "T1 sequence (whole entry)": "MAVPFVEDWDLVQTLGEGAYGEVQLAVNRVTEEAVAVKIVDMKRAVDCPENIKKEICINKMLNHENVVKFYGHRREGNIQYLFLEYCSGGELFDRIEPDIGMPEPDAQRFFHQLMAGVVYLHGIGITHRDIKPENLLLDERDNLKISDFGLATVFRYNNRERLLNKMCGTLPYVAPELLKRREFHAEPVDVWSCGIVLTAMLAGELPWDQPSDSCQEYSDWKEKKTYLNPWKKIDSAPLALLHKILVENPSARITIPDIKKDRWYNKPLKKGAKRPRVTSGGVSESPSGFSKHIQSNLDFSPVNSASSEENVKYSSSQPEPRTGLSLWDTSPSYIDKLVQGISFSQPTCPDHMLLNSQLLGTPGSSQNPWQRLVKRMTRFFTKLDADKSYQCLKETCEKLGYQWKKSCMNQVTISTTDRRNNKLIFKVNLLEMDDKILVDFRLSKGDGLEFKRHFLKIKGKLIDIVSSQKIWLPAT", "test": "Inhibition of CHK (unknown origin) at 1 uM using FAM-labeled peptide and ATP as substrate preincubated for 10 mins followed by substrate addition measured after 1 hr by mobility shift assay"}, "[8]": {"test": "Intrinsic clearance in human liver microsomes", "format": "ADME, Microsome", "conditions": "read-out: CLH"}, "HT-29 [9]": {"tested_on": "HT-29", "test": "Inhibition of receptor tyrosine kinase in human HT-29 cells assessed as reduction in ERK phosphorylation at Thr202/Tyr204 residues at 3 uM after 24 hrs by Western blotting analysis", "format": "cell-based", "how_it_was_run": "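Cells cultured overnight, then treated with compound at different concentrations for 24 h. About 1×10⁶ cells harvested and immunoblotted for p-AKT (Ser473), AKT, p-ERK (Thr202/Tyr204), ERK, with GAPDH as loading control. Detection by chemiluminescence and gel imaging. Blots shown are representative of several experiments.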"}, "MKN-74 [10]": {"tested_on": "MKN-74", "test": "Induction of apoptosis in human MKN74 cells assessed as necrotic cells at 3 uM incubated for 72 hrs by Annexin-V-FITC/propidium iodide staining-based flow cytometric analysis (reference value: 6.29%)", "format": "functional"}, "[11]": {"target": "Vascular endothelial growth factor receptor 2 (Homo sapiens, UniProt P35968)", "sequence (P35968 whole entry, the tested form may be a part)": "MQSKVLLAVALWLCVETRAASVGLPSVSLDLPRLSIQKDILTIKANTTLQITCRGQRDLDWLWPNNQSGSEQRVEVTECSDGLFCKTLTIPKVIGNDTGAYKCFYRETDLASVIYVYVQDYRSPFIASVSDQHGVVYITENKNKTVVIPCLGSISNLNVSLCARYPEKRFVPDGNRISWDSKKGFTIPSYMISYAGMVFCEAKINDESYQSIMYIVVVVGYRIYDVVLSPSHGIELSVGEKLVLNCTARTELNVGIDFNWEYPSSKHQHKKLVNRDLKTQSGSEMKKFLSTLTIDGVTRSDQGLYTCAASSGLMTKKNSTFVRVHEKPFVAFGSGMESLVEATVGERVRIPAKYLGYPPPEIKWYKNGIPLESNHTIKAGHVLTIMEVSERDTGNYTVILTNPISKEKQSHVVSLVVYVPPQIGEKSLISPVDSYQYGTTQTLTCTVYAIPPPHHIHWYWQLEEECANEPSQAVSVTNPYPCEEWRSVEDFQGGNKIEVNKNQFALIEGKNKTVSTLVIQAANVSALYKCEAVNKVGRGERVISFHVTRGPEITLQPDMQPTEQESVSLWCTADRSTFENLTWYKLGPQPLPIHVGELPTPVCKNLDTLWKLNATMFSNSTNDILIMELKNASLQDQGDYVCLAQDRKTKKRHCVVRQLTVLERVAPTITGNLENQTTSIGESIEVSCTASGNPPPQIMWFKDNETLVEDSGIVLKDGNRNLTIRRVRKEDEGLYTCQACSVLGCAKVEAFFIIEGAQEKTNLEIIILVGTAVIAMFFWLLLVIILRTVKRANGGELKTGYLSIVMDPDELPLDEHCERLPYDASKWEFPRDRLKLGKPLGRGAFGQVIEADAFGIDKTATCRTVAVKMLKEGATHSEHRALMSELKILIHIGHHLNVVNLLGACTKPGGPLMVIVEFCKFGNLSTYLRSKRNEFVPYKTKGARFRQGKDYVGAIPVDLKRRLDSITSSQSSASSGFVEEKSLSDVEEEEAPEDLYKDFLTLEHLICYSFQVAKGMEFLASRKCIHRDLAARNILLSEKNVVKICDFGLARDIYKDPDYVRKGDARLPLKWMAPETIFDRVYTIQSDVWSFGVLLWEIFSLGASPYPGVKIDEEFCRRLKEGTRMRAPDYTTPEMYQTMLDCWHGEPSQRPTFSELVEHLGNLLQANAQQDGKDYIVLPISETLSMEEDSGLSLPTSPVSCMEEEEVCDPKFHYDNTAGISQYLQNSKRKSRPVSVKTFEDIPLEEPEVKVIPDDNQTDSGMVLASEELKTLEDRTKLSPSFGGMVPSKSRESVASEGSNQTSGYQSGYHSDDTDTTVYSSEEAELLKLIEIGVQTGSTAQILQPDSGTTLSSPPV", "test": "Inhibition of N-terminal GST fused human VEGFR2 cytoplasmic domain (790 to 1356 (end) residues) expressed in baculovirus expression system using FAM-labeled peptide and ATP as substrate preincubated for 10 mins followed by substrate addition measured after 1 hr by mobility shift assay"}, "[12]": {"test": "Intrinsic clearance in mouse liver microsomes", "format": "ADME, Microsome", "conditions": "read-out: CLH"}, "[13]": {"target": "T2, Cyclin-dependent kinase 4 (Homo sapiens, UniProt P11802)", "T2 sequence (P11802 whole entry)": "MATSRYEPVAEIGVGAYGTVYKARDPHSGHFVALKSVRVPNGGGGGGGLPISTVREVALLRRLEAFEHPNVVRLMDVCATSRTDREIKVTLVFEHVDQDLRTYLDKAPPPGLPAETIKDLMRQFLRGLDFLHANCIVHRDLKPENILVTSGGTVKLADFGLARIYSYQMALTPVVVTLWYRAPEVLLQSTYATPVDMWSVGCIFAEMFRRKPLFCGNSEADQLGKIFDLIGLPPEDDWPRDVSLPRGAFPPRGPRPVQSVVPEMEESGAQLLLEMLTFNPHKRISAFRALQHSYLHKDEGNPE", "test": "Inhibition of CDK4 (unknown origin) using FAM-labeled peptide and ATP as substrate preincubated for 10 mins followed by substrate addition measured after 1 hr by mobility shift assay"}, "HepG2 [14]": {"tested_on": "HepG2", "test": "Inhibition of colony formation in human HepG2 cells at 1 uM measured after 14 days by crystal violet staining-based assay", "format": "functional, cell-based", "how_it_was_run": "as §1"}, "HepG2 [15]": {"tested_on": "HepG2", "test": "Induction of apoptosis in human HepG2 cells assessed as late apoptotic cells at 1 uM incubated for 72 hrs by Annexin-V-FITC/propidium iodide staining-based flow cytometric analysis (reference value: 2.89%)", "format": "functional"}, "HUVEC [16]": {"tested_on": "HUVEC", "test": "Induction of apoptosis in human HUVEC cells assessed as late apoptotic cells at 0.3 uM incubated for 48 hrs by Annexin-V-FITC/propidium iodide staining-based flow cytometric analysis (reference value: 3.48%)", "format": "functional"}, "HT-29 [17]": {"tested_on": "HT-29", "test": "Inhibition of colony formation in human HT-29 cells at 1 uM measured after 14 days by crystal violet staining-based assay", "format": "functional, cell-based", "how_it_was_run": "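HT-29 cells exposed to compound for 14 days and colonies counted. Read-out is colony formation rate relative to vehicle, given as mean ± SEM. Significance versus the vehicle group was tested by unpaired two-tailed Student's t-test.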"}, "HepG2 [18]": {"tested_on": "HepG2", "test": "Induction of apoptosis in human HepG2 cells incubated for 72 hrs by Annexin-V-FITC/propidium iodide staining-based flow cytometric analysis", "format": "functional, cell-based"}, "MKN-74 [19]": {"tested_on": "MKN-74", "test": "Induction of apoptosis in human MKN74 cells assessed as viable cells at 1 uM incubated for 72 hrs by Annexin-V-FITC/propidium iodide staining-based flow cytometric analysis (reference value: 76.84%)", "format": "functional", "conditions": "MKN-74, 72 h, read-out: Activity"}, "HUVEC [20]": {"tested_on": "HUVEC", "test": "Induction of apoptosis in human HUVEC cells assessed as late apoptotic cells at 3 uM incubated for 48 hrs by Annexin-V-FITC/propidium iodide staining-based flow cytometric analysis (reference value: 3.48%)", "format": "functional"}, "HUVEC [21]": {"tested_on": "HUVEC", "test": "Induction of apoptosis in human HUVEC cells assessed as early apoptotic cells at 1 uM incubated for 48 hrs by Annexin-V-FITC/propidium iodide staining-based flow cytometric analysis (reference value: 3.63%)", "format": "functional"}, "HepG2 [22]": {"tested_on": "HepG2", "test": "Induction of apoptosis in human HepG2 cells assessed as early apoptotic cells at 1 uM incubated for 72 hrs by Annexin-V-FITC/propidium iodide staining-based flow cytometric analysis (reference value: 1.08%)", "format": "functional"}, "[23]": {"target": "T2, Cyclin-dependent kinase 4", "test": "Inhibition of CDK4 (unknown origin) at 1 uM using FAM-labeled peptide and ATP as substrate preincubated for 10 mins followed by substrate addition measured after 1 hr by mobility shift assay"}, "[24]": {"target": "Proto-oncogene tyrosine-protein kinase Src (Homo sapiens, UniProt P12931)", "sequence (P12931 2-536 limits assumed)": "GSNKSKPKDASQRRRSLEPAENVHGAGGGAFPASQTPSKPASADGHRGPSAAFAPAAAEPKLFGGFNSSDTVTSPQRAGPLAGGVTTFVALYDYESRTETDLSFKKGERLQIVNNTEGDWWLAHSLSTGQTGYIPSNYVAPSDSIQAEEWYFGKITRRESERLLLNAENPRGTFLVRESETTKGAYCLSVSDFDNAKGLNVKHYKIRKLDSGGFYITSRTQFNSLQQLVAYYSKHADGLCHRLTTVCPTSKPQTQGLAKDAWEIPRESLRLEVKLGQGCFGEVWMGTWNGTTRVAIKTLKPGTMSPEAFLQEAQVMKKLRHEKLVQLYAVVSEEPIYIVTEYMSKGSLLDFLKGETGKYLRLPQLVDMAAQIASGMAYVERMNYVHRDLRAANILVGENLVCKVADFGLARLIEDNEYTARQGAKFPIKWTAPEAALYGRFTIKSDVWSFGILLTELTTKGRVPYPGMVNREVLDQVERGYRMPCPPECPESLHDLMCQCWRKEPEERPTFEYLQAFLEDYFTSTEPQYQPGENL", "test": "Inhibition of SRC (unknown origin) using FAM-labeled peptide and ATP as substrate preincubated for 10 mins followed by substrate addition measured after 1 hr by mobility shift assay"}, "[25]": {"target": "Cyclin-dependent kinase 2 (Homo sapiens, UniProt P24941)", "test": "Inhibition of CDK2 (unknown origin) at 1 uM using FAM-labeled peptide and ATP as substrate preincubated for 10 mins followed by substrate addition measured after 1 hr by mobility shift assay"}}, "note": "Activity calls are given as the source filed them. The rule behind the calls is not given here.", "data": [{"smiles": "COC(=O)c1ccc2c(c1)NC(=O)/C2=C(\\Nc1ccc(-n2c(C)ccc2CN2CCN(C)CC2)cc1)c1ccccc1", "values": [{"measurement": "Activity", "setting": "MKN-74 [1]", "result": 6.48, "unit": "%"}, {"measurement": "inhibition", "setting": "[2]", "result": "inactive"}, {"measurement": "inhibition", "setting": "MKN-74 [3]", "result": "Dose-dependent effect"}, {"measurement": "IC50", "setting": "[4]", "result": 6.3, "unit": "nM"}, {"measurement": "Activity", "setting": "HT-29 [5]", "result": 88.27, "unit": "%"}, {"measurement": "Activity", "setting": "HUVEC [6]", "result": 55.63, "unit": "%"}, {"measurement": "inhibition", "setting": "[7]", "result": "inactive"}, {"measurement": "CLint scaled", "setting": "[8]", "result": 82, "unit": "mL/min/kg"}, {"measurement": "inhibition", "setting": "HT-29 [9]", "result": "Active"}, {"measurement": "Activity", "setting": "MKN-74 [10]", "result": 4.15, "unit": "%"}, {"measurement": "IC50", "setting": "[11]", "result": 6.5, "unit": "nM"}, {"measurement": "CLint scaled", "setting": "[12]", "result": 436, "unit": "mL/min/kg"}, {"measurement": "IC50", "setting": "[13]", "result": "> 1000", "unit": "nM"}, {"measurement": "inhibition", "setting": "HepG2 [14]", "result": "Active"}, {"measurement": "Activity", "setting": "HepG2 [15]", "result": 61.54, "unit": "%"}, {"measurement": "Activity", "setting": "HUVEC [16]", "result": 2.76, "unit": "%"}, {"measurement": "inhibition", "setting": "HT-29 [17]", "result": "Active"}, {"measurement": "Activity", "setting": "HepG2 [18]", "result": "Dose-dependent effect"}, {"measurement": "viability at 1 µM", "setting": "MKN-74 [19]", "result": 62.9, "unit": "%"}, {"measurement": "Activity", "setting": "HUVEC [20]", "result": 9.06, "unit": "%"}, {"measurement": "Activity", "setting": "HUVEC [21]", "result": 3.58, "unit": "%"}, {"measurement": "Activity", "setting": "HepG2 [22]", "result": 17.61, "unit": "%"}, {"measurement": "inhibition", "setting": "[23]", "result": "inactive"}, {"measurement": "IC50", "setting": "[24]", "result": 178, "unit": "nM"}, {"measurement": "inhibition", "setting": "[25]", "result": "inactive"}]}]}
